Source: PubChem
ROMK mod – modulators of human ROMK potassium channel | Tet-inducible ROMK, thallium flux fluorescence; actives lie on both sides | B-score at 10 µM | 130,000 compounds, 2% hits | AID 1918;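 active means signal ratio slope over the read window, or its plate-corrected B-score, at least 3 SD from the plate mean, either direction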;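 further: B-score of the F/F0 ratio slope over 7 to 12 s after thallium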
Arbovirus inh – antivirals against arbovirus infection | 200,000 compounds, 0.37% hits | inhibition, % at 10 µM | arbovirus infection cell-based antiviral screen | AID 1251; in the data active means inhibition above about 30%
m-calpain inh – calpain II (pig) inhibition; purified calpain II, fluorogenic peptide substrate, 30 min; inhibition, % at 16 µM; 220,000 compounds, 0.37% hits; AID 1236;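 active means inhibition above about 50%, limit read from the data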
Cl transport mod – modulates chloride dependent transport by human KCC2 | KCC2 cells, thallium flux FluoZin-2 fluorescence | B-score of Tl+ flux slope (higher = more flux/activation; lower = inhibition) at 10 µM | 190,000 compounds, 2.2% hits | AID 1456;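 active means thallium flux slope and its plate-corrected score both differing from the plate sample mean at a set confidence after two filtering rounds, in either direction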;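 further: slope of fluorescence scaled to starting intensity during 10 to 20 s after thallium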
PKD1 inh – PKD1 (human) kinase inhibition; inhibition, % (test concentration not listed); 200,000 compounds, 0.056% hits; Q15139; PKD1 kinase fluorescence polarization assay; in the data active means inhibition above about 50%
Mdm2 ligase inh – blocks human Mdm2 ubiquitin ligase activity. Q00987. cell-based MDM2 ubiquitination luciferase reporter, 2 h; 0 = plate control, 100 = twice control, blank-subtracted. signal enhancement, % at 5 µM. 210,000 compounds, 0.11% hits. AID 1230;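 active means signal enhancement of 30% or more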;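 further: luminescence tracks abundance of the self-degrading MDM2-luciferase fusion protein; higher signal means inhibition of MDM2 E3 ligase activity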
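Buffer or medium: Cells held in DMEM | Assay system: Stable mammalian line carrying autodegrading MDM2–luciferase fusion reporter | Quantity: 2000 cells/well | Times: 4 h settle plus 2 h compound, 37 °C | Doses: One concentration, 5 µM, with 0.2% DMSO | Technique: Luminescence with SteadyLite reagent, 15 min at room temperature | Benchmarks: Plate controls and plate blanks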
* marks the source's active call; other numbers are inactive results; i = inactive; / = not tested or not shown. Only some compounds are listed: those with a hit (about 3.7% of all), similar ones and a draw of the others.

SMILES	ROMK mod	Arbovirus inh	m-calpain inh	Cl transport mod	PKD1 inh	Mdm2 ligase inh
COc1ccc(C(=O)NNC(=S)NC(=O)c2ccco2)cc1	0.56	-25	34	10*	-2	-20
Clc1ccc2nc(-c3ccccn3)c(Nc3ccc4c(c3)OCO4)n2c1	0.064	-26	56*	-0.87	4	0
O=C(Nc1nc(=O)c2ccccc2s1)c1ccccc1	3*	-13	-23	42*	7	-25
COCCNC(=O)NC(=O)CN1CCCc2ccccc21	0.11	21	65*	0.57	3	-6
Cc1oc2c(c1C(=O)O)C(=O)c1ccccc1C2=O	-0.017	-7	-22	0.061	-3	-11
CCNC(=S)N/N=C1\C(=O)c2cccc3cccc1c23	1.2	1	-28	24*	-5	-7
O=C1c2cccc(Sc3ccccc3)c2C(=O)c2c(Sc3ccccc3)cccc21	/	/	50*	-0.48	/	-4
CCOC(=O)C1=C(c2ccccc2)O/C(=C(/C#N)C(F)(F)F)S1	-0.19	-37	-50	0.57	-6	68*
CCCCC(=O)NNC(=S)NC(=O)c1ccc([N+](=O)[O-])cc1	-0.051	8	-15	2.4	-5	-11
Cc1c(Cl)cccc1NC(=S)N/N=C/c1ccccc1Cl	0.65	/	1	1.1	/	-7
COc1ccc(/C=C2\CN(Cc3ccccc3)C/C(=C\c3ccc(OC)cc3OC)C2=O)c(OC)c1	/	-25	-21	-1.7	-1	-31
CNC(=S)N/N=C(\C)c1ccc(Cl)s1	/	-7	-8	13*	1	-8
O=C(CNC(=S)NC(=O)c1ccccc1Br)c1ccccc1	-0.2	-2	21	0.38	2	-6
COc1cc(CNc2ccc(O)cc2)cc(Br)c1OCc1ccccc1	-0.0025	-6	64*	-2.2	5	0
CC(Oc1ccc(Cl)cc1)C(=O)NNC(=S)NC(=O)c1ccco1 (stereo unspecified)	1.3	-25	4	26*	-8	7
Cc1ccc(-n2ncc3c(=O)n(CC(=O)N4CCCc5ccccc54)cnc32)cc1C	/	3	37	-3.4*	-2	/
Cc1ccc(-c2cn(-c3ccccc3)c(SCC(=O)NC3CCS(=O)(=O)C3)n2)cc1C (stereo unspecified)	-0.48	-7	10	12*	-9	5
COc1ccccc1C(=O)Nc1nnc(-c2ccc(Cl)cc2)o1	/	-7	-13	1.4	/	-9
CC(=O)c1c(N)[nH]c(-c2ccccc2)nc1=S	4.4*	-7	-14	/	-12	-8
O=C(O)c1ccccc1Sc1c([N+](=O)[O-])cc(C(F)(F)F)cc1[N+](=O)[O-]	0.7	31*	-31	-0.19	-4	-5
COc1cccc(CN(C)C(=O)c2cccc(OC3CCN(C4CCCC4)CC3)c2)c1	-0.69	-8	-14	0.045	0	-7
Cc1ccc(C(=O)Nc2ccc3c(c2)OCO3)cc1	0.14	-23	-3	0.15	-1	-7
N#CC1CC(c2ccccc2)=NN1c1ccccc1[N+](=O)[O-] (stereo unspecified)	0.1	10	-4	-0.79	-5	3
CCOC(=O)N1CCN(C(=O)c2ccc3c(=O)n(-c4ccc(OC)cc4OC)c(=S)[nH]c3c2)CC1	-0.13	-4	-20	0.33	0	-7
CC[C@@H](C)[C@H](NC(=O)OC(C)(C)C)c1nnc(S(=O)(=O)Cc2cc(C)ccc2C)o1	-1.5	-45	9	-6.4*	-10	-12
SMILES	ROMK mod	Arbovirus inh	m-calpain inh	Cl transport mod	PKD1 inh	Mdm2 ligase inh
C/C(Cn1nc([N+](=O)[O-])cc1C)=N\NC(=O)c1cccc(Br)c1	/	-4	-3	0.077	-4	-11
CCCCN(C)C(=S)Nc1ccc2nc3n(c(=O)c2c1)CCCCC3	-0.029	4	26	-2.2	-6	-4
CC(C)(C)C(=O)CSc1ncnc2sc3c(c12)CCC3	0.0062	-2	44	0.81	1	-22
COc1ccccc1-c1nc(C#N)c(N2CCN(Cc3ccccc3)CC2)o1	0.032	-3	-44	/	0	-12
COc1ccc(C2C(C#N)=C(N)Oc3cc(C)[nH]c(=O)c32)cc1OC (stereo unspecified)	/	/	-2	0.37	/	-6
CCc1cc2c(=O)n(Cc3ccccc3)c(SC3CCOC3=O)nc2s1 (stereo unspecified)	-0.83	4	54*	-0.0043	3	-20
Oc1c(N=NC(=S)Nc2ccccc2F)c2ccccc2n1Cc1ccccc1Cl	-0.78	-6	-35	3.8	-3	-14
Cc1nc(SC2CCOC2=O)c2c(C)c(C)sc2n1 (stereo unspecified)	/	11	-3	7.1*	6	-13
O=C(Nc1ccccc1Cl)Oc1ccc(Cl)cc1Cl	/	/	11	0.043	/	-6
CCS(=O)(=O)NCCNc1ccc([N+](=O)[O-])cc1	/	-4	2	0.42	0	-7
Nc1ccc(N2CCCCC2)c(S(=O)(=O)Nc2ccccc2Cl)c1	/	/	1	-0.18	/	-10
O=C(COC(=O)c1ccc(NS(=O)(=O)c2cccs2)cc1)Nc1nc2c(F)c(F)c(F)cc2s1	1.4	34*	-84	-0.36	7	-8
CCC1CCC2(CC1)NC(=O)N(CC(=O)c1c(C)[nH]c3ccccc13)C2=O (stereo unspecified)	/	4	-19	-0.33	-3	-4
Cc1ccc(OCC(=O)NNC(=O)C(C)Sc2ncnc3sc(C)c(C)c23)cc1 (stereo unspecified)	/	-11	91*	/	4	6
O=c1/c(=C/c2ccccn2)sc2nc3ccccc3n12	0.29	0	-25	/	19	-68
Cn1c(NCc2ccco2)nc2c1c(=O)n(Cc1ccc(Cl)c(Cl)c1)c(=O)n2C	-0.83	10	86*	/	-8	-9
Cc1cc(=O)n2[nH]c(C)c(-c3ccccc3)c2n1	/	-4	-3	-0.045	-1	-13
Cc1ccc2c(c1)nnn2C1CCN(S(=O)(=O)c2ccc(C(=O)N3CC(C)CC(C)C3)cc2)CC1 (stereo unspecified)	/	3	51*	-0.39	-3	-12
O=C(c1cc(COc2ccc(F)cc2Cl)on1)N(Cc1ccncc1)CC1CCCO1 (stereo unspecified)	/	9	7	/	0	-1
Cc1[nH]c2ccc(F)cc2c1CCN(Cc1cccnc1)C(=S)Nc1cccc(F)c1	0.64	15	28	-0.21	-5	-18
C=CCn1c(SCC(=O)Nc2sccc2C(N)=O)nc2ccccc2c1=O	/	-6	-17	-1.5	0	-22
S=c1[nH]nc(C2COc3ccccc3O2)o1 (stereo unspecified)	/	7	-32	-6.9*	0	-15
CCCCOc1ccc(OCCNS(=O)(=O)N(C)C)cc1	-0.39	3	-5	/	-5	-14
O=[N+]([O-])c1ccc(/C=N/NC(=S)Nc2ccccc2F)o1	/	-1	14	28*	-5	-23
Cc1cc(C)cc(OC(=O)C23CCC(C)(C(=O)O2)C3(C)C)c1 (stereo unspecified)	0.67	0	-6	0.12	-2	/
